The source of these data is ChEMBL document CHEMBL1250552, “Quantitative structure-activity relationship studies of threo-methylphenidate analogs” (Bioorg Med Chem, 2010).

Sequence of Sodium-dependent dopamine transporter (P23977 whole entry): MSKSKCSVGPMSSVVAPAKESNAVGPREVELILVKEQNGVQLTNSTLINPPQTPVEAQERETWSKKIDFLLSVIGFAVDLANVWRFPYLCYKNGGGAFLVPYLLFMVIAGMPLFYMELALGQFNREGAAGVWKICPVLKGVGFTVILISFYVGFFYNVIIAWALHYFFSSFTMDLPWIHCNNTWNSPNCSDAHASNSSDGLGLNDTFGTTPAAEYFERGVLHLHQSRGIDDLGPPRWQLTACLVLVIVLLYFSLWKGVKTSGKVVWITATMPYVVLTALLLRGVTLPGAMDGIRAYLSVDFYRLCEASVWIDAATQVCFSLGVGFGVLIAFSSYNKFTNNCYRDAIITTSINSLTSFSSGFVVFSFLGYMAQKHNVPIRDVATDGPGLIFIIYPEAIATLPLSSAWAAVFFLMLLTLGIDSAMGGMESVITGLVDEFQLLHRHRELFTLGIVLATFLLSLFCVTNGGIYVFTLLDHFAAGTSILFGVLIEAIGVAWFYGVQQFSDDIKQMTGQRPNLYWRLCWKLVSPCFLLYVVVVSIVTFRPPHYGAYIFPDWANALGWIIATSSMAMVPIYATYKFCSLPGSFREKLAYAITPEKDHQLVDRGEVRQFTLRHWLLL

For the first experiment, the target named is Sodium-dependent dopamine transporter (Rattus norvegicus, UniProt P23977). Description: Displacement of [3H]WIN 35428 from Sprague-Dawley rat striatal tissue after 2 hrs by liquid scintillation counting. The class given is tissue-based, Striatum. Particulars: read-out: IC50. In outline:
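Male Sprague–Dawley rats anesthetized with CO₂ gas. Crude synaptosomal P₂ fraction made from striatum and homogenized in 25 mM sodium phosphate, pH 7.7, at 0 °C. Rapid filtration through glass microfiber filters, then scintillation counting.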
Turning to `COC(=O)[C@H](c1ccc(Cl)c(Cl)c1)[C@H]1CCCCN1`, the IC50 amounted to 0.0053 µM.
Still for that read-out and setting: the figure for `COC(=O)[C@H](c1cccc(F)c1)[C@H]1CCCCN1` is 0.0405 µM; for `NC(=O)[C@H](c1ccc(Cl)c(Cl)c1)[C@H]1CCCCN1` (racemic) it is 0.0164 µM.
The same measure, in the same setting: the figure for `OC[C@H](c1ccc(Cl)c(Cl)c1)[C@H]1CCCCN1` (racemic) is 0.0042 µM; for `NC(=O)[C@H](c1ccccc1)[C@H]1CCCCN1` (racemic) it is 1.73 µM.
On to `COC(=O)[C@H](c1cccc(O)c1)[C@H]1CCCCN1`, for which the IC50 was determined as 0.321 µM.
Same read-out and setting: for `COC(=O)[C@H](c1ccc(C(F)(F)F)cc1)[C@H]1CCCCN1` the value was 0.615 µM; for `COC(=O)[C@H](c1ccccc1)[C@H]1CCCCN1Cc1ccsc1` (racemic), 0.143 µM.
For `CCc1ccc([C@@H](C(=O)OC)[C@H]2CCCCN2)cc1` (racemic), the IC50 came out at 0.737 µM.
With `OC[C@H](c1ccc(Cl)c(Cl)c1)[C@H]1CCCCN1Cc1ccccc1` (racemic), the IC50 turned out to be 0.00274 µM.
With `COC(=O)[C@H](c1ccccc1Cl)[C@H]1CCCCN1`, the IC50 came to 1.95 µM.
Same read-out and setting: for `C=CCN1CCCC[C@@H]1[C@H](C(=O)OC)c1ccccc1` (racemic) the value was 0.597 µM; for `COC(=O)[C@H](c1ccccc1)[C@H]1CCCCN1Cc1ccccn1` (racemic), 0.369 µM.
Same read-out and setting: the figure for `COC(=O)[C@H](c1ccccc1)[C@H]1CCCCN1CCCCCCc1ccccc1` (racemic) is 0.656 µM; for `COC(=O)[C@H](c1ccccc1)[C@H]1CCCCN1Cc1ccccc1Cl` (racemic) it is 0.243 µM; for `COC(=O)[C@H](c1ccccc1)[C@H]1CCCCN1CCCCCc1ccccc1` (racemic) it is 1.57 µM.
As for `COC(=O)[C@H](c1ccc(C)cc1)[C@H]1CCCCN1`, the IC50 is 0.033 µM.
Take `COC(=O)[C@H](c1ccc(N)cc1)[C@H]1CCCCN1`: the IC50 is 0.0345 µM.
The same measure, in the same setting: the figure for `COC(=O)[C@H](c1cc(C)cc(C)c1)[C@H]1CCCCN1` (racemic) is 4.69 µM; for `COC(=O)[C@H](c1ccc(OC)c(OC)c1)[C@H]1CCCCN1` it is 0.81 µM.
Same read-out and setting: the figure for `OC[C@H](c1cccc(F)c1)[C@H]1CCCCN1` (racemic) is 0.281 µM; for `COC(=O)[C@H](c1ccccc1)[C@H]1CCCCN1Cc1ccccc1` it is 0.0529 µM; for `COC(=O)[C@H](c1ccc([N+](=O)[O-])cc1)[C@H]1CCCCN1` it is 0.494 µM.
On the same count and under the same terms, for `COC(=O)[C@H](c1ccc(I)cc1)[C@H]1CCCCN1` the value was 0.014 µM.
Regarding `COC(=O)[C@H](c1ccccc1Br)[C@@]1(C)CCCCN1`, the IC50 is 1.87 µM.
Regarding `OC[C@H](c1ccccc1)[C@H]1CCCCN1CCCc1ccccc1` (racemic), the IC50 was 0.194 µM.
Take `COC(=O)[C@H](c1ccccc1)[C@H]1CCCCN1Cc1ccoc1` (racemic): the IC50 amounted to 0.459 µM.
The same measure, in the same setting: for `CC(=O)OC[C@H](c1ccccc1)[C@H]1CCCCN1` (racemic) the value was 0.69 µM; for `COC(=O)[C@H](c1ccccc1)[C@H]1CCCCN1CCc1ccccc1` (racemic), 0.678 µM.
The same measure, in the same setting: for `COC[C@H](c1ccc(Cl)c(Cl)c1)[C@H]1CCCCN1` (racemic) the value was 0.0017 µM; for `COC(=O)[C@H](c1ccccc1)[C@H]1CCCCN1Cc1cccc(Cl)c1` (racemic), 0.106 µM; for `CCN1CCCC[C@@H]1[C@H](CO)c1ccccc1` (racemic), 2.34 µM.
Take `COC(=O)[C@H](c1ccccc1)[C@H]1CCCCN1Cc1cccs1` (racemic): the IC50 worked out at 0.224 µM.
Still for that read-out and setting: for `COC(=O)[C@H](c1ccc(Cl)c(Cl)c1)[C@H]1CCCCN1Cc1ccccc1` (racemic) the value was 0.0763 µM.
The same measure, in the same setting: for `COC[C@H](c1ccccc1)[C@H]1CCCCN1` (racemic) the value was 0.0971 µM; for `COC(=O)[C@H](c1ccccc1)[C@H]1CCCCN1Cc1ccc(Cl)cc1` (racemic), 0.0312 µM; for `COC(=O)[C@H](c1cccc(Cl)c1)[C@H]1CCCCN1Cc1ccccc1` (racemic), 0.0412 µM.
Same read-out and setting: for `COC(=O)[C@H](c1ccccc1F)[C@H]1CCCCN1` the value was 1.42 µM; for `COC(=O)[C@H](c1ccc(Cl)cc1)[C@H]1CCCCN1`, 0.0206 µM; for `COC(=O)[C@H](c1ccc(Br)cc1)[C@H]1CCCCN1`, 0.0069 µM.
In the case of `COC(=O)[C@H](c1ccccc1)[C@H]1CCCCN1Cc1ccncc1` (racemic), the IC50 is 0.128 µM.
In the case of `COC(=O)[C@H](c1ccccc1)[C@H]1CCCCN1Cc1ccco1` (racemic), the IC50 stood at 0.536 µM.
On to `NC(=O)[C@H](c1ccccc1)[C@H]1CCCCN1Cc1ccccc1` (racemic), for which the IC50 worked out at 0.384 µM.
The same measure, in the same setting: the figure for `COC(=O)[C@H](c1cccc(Br)c1)[C@H]1CCCCN1` is 0.00418 µM; for `COC(=O)[C@H](c1ccccc1)[C@H]1CCCCN1Cc1ccc(Cl)s1` (racemic) it is 0.392 µM; for `COC(=O)[C@H](c1ccccc1)[C@H]1CCCCN1Cc1ccc(OC)cc1` (racemic) it is 0.0791 µM.
In the case of `C#CCN1CCCC[C@@H]1[C@H](C(=O)OC)c1ccccc1` (racemic), the IC50 came to 0.821 µM.
Still for that read-out and setting: for `O=C(OCc1ccccc1)[C@H](c1ccccc1)[C@H]1CCCCN1` (racemic) the value was 1.02 µM; for `OC[C@H](c1ccccc1)[C@H]1CCCCN1Cc1ccccc1`, 0.0237 µM; for `OC[C@H](c1ccccc1)[C@H]1CCCCN1CCCCc1ccccc1` (racemic), 0.623 µM.
On to `COC(=O)[C@H](c1cccc(Cl)c1)[C@H]1CCCCN1`, for which the IC50 was found to be 0.0051 µM.
The same measure, in the same setting: the figure for `COC(=O)[C@H](c1cc(Cl)cc(Cl)c1)[C@H]1CCCCN1` (racemic) is 0.0656 µM; for `COC(=O)[C@H](c1ccc(OCO)c(CO)c1)[C@H]1CCCCN1C` it is 0.62 µM.
On to `COC(=O)[C@H](c1ccccc1)[C@H]1CCCCN1Cc1cccnc1` (racemic), for which the IC50 turned out to be 0.173 µM.
Same read-out and setting: for `COC[C@H](c1ccccc1)[C@H]1CCCCN1Cc1ccccc1` the value was 0.0178 µM; for `COC(=O)[C@H](c1cccc(N)c1)[C@H]1CCCCN1`, 0.265 µM.
Turning to `OC[C@H](c1ccccc1)[C@H]1CCCCN1Cc1cccc(Cl)c1` (racemic), the IC50 is 0.0258 µM.
Same read-out and setting: for `COC(=O)[C@H](c1ccccc1)[C@H]1CCCCN1CCCCc1ccccc1` (racemic) the value was 0.205 µM; for `COC(=O)[C@H](c1ccccc1)[C@H]1CCCCN1Cc1ccc(N=C=S)cc1` (racemic), 0.422 µM; for `COC(=O)[C@H](c1cccc(Cl)c1)[C@@]1(C)CCCCN1C`, 0.16 µM.
On to `OC[C@H](c1ccccc1)[C@H]1CCCCN1` (racemic), for which the IC50 stood at 0.448 µM.
The same measure, in the same setting: the figure for `COC(=O)[C@H](c1ccc2ccccc2c1)[C@H]1CCCCN1` is 0.011 µM.
The same measure, in the same setting: the figure for `COC(=O)[C@H](c1ccccc1)[C@H]1CCCCN1Cc1ccc([N+](=O)[O-])cc1` (racemic) is 0.113 µM; for `COC[C@H](c1ccc(Cl)c(Cl)c1)[C@H]1CCCCN1Cc1ccccc1` (racemic) it is 0.0042 µM; for `CN(C)C(=O)[C@H](c1ccccc1)[C@H]1CCCCN1Cc1ccccc1` (racemic) it is 1.73 µM.
For the compound `COC(=O)[C@H](c1ccc(F)cc1)[C@H]1CCCCN1`, the IC50 worked out at 0.035 µM.
Regarding `OC[C@H](c1ccccc1)[C@H]1CCCCN1CCc1ccccc1` (racemic), the IC50 was determined as 1.43 µM.
Still for that read-out and setting: for `COC(=O)[C@H](c1ccccc1)[C@H]1CCCCN1CCCc1ccccc1` (racemic) the value was 0.267 µM.

Staying with this experiment, now noted: read-out: pIC50 (converted).
On to `OC[C@H](c1ccc(Cl)c(Cl)c1)[C@H]1CCCCN1Cc1ccccc1` (racemic), for which the IC50 is 0.00269 µM.
In the case of `COC(=O)[C@H](c1ccc(C)cc1)[C@H]1CCCCN1C`, the IC50 was 0.141 µM.
The same measure, in the same setting: the figure for `COC(=O)[C@H](c1ccc(O)cc1)[C@H]1CCCCN1C` is 1.2 µM.
